According to ChEMBL document CHEMBL1152607, “Tetraiodobenzimidazoles are potent inhibitors of protein kinase CK2” (Bioorg Med Chem, 2009):
Activity calls are given as the source filed them. No cut-off for these calls is given here.

Columns and labels:
[1] = Inhibition of rat liver Casein kinase 2
Procedure, shortened: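 Ki from Lineweaver–Burk plots: peptide fixed, ATP increasing, with or without several inhibitor concentrations. Alternatively derived from IC50 via the Cheng–Prusoff relationship.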

[2] = organism: Rattus norvegicus; assay: (§1) Noncompetitive inhibition of rat liver Casein kinase 2 using 80 uM ATP and increasing phosphoacceptor substrate by Lineweaver-Burke plot
[3] = as §1

Compound | Ki [1] [nM] | further results
O=C(O)CSc1nc2c(I)c(I)c(I)c(I)c2[nH]1 | 54 | –
S=c1[nH]c2c(Br)c(Br)c(Br)c(Br)c2[nH]1 | 200 | –
Brc1c(I)c(I)c2[nH]cnc2c1I | 100 | –
Clc1c(Cl)c(I)c2[nH]cnc2c1I | 460 | –
Clc1c(I)c(I)c2[nH]cnc2c1I | 160 | –
NC(=O)Cn1cnc2c(I)c(I)c(I)c(I)c21 | 130 | –
O=C(O)CSc1nc2c(Br)c(Br)c(Br)c(Br)c2[nH]1 | 120 | –
OCCNc1nc2c(Br)c(Br)c(Br)c(Br)c2[nH]1 | 140 | –
FC(F)(F)c1nc2c(I)c(I)c(I)c(I)c2[nH]1 | 120 | –
Brc1nc2c(Br)c(Br)c(Br)c(Br)c2[nH]1 | 370 | –
O=c1[nH]c2c(Br)c(Br)c(Br)c(Br)c2[nH]1 | 180 | –
NNC(=O)Cn1cnc2c(I)c(I)c(I)c(I)c21 | 160 | –
Clc1c(I)c(Cl)c2nc[nH]c2c1I | 590 | –
Brc1c(Br)c(Br)c2[nH]cnc2c1Br | 300 | –
O=c1[nH]c2c(I)c(I)c(I)c(I)c2[nH]1 | 50 | –
CCc1nc2c(I)c(I)c(I)c(I)c2[nH]1 | 19 | –
FC(F)(F)C(F)(F)c1nc2c(I)c(I)c(I)c(I)c2[nH]1 | 70 | –
FC(F)(F)C(F)(F)c1nc2c(Br)c(Br)c(Br)c(Br)c2[nH]1 | 200 | –
FC(F)(F)c1nc2c(Br)c(Br)c(Br)c(Br)c2[nH]1 | 370 | –
Clc1c(Cl)c(Cl)c2[nH]cnc2c1Cl | – | Ki [3]: 21000 nM
NC(=O)Cn1cnc2c(Br)c(Br)c(Br)c(Br)c21 | 1450 | –
CNC(=O)Cn1cnc2c(I)c(I)c(I)c(I)c21 | 180 | –
O=C(O)Cn1cnc2c(I)c(I)c(I)c(I)c21 | 140 | –
OCCNc1nc2c(I)c(I)c(I)c(I)c2[nH]1 | 27 | –

More lines, main results first:

Ki [1] [nM] | Compound | further results
24 | Cc1nc2c(I)c(I)c(I)c(I)c2[nH]1 | –
1340 | O=C(O)Cn1cnc2c(Br)c(Br)c(Br)c(Br)c21 | –
250 | Clc1nc2c(Br)c(Br)c(Br)c(Br)c2[nH]1 | –
50 | S=c1[nH]c2c(I)c(I)c(I)c(I)c2[nH]1 | –
330 | Cc1nc2c(I)c(Cl)c(Cl)c(I)c2[nH]1 | –
90 | Brc1nc2c(I)c(I)c(I)c(I)c2[nH]1 | –
120 | Clc1nc2c(I)c(I)c(I)c(I)c2[nH]1 | –
23 | Ic1c(I)c(I)c2[nH]cnc2c1I | Activity [2]: Active
75 | Brc1c(I)c(Br)c2nc[nH]c2c1I | –
1510 | NNC(=O)Cn1cnc2c(Br)c(Br)c(Br)c(Br)c21 | –
1910 | CNC(=O)Cn1cnc2c(Br)c(Br)c(Br)c(Br)c21 | –
